# Screens as filed in PubChem.
# Shown are actives, neighbours in structure and some others; about 12% of the full set was active somewhere.
# Cl transport mod: modulates chloride dependent transport by human KCC2 | Q9H2X9 | KCC2 cells, thallium flux FluoZin-2 fluorescence | B-score of Tl+ flux slope (higher = more flux/activation; lower = inhibition) at 10 µM | 2.2% of 190,000 active;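 active = thallium flux slope and its plate-corrected score both differing from the plate sample mean at a set confidence after two filtering rounds, in either direction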;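 also: slope of fluorescence scaled to starting intensity during 10 to 20 s after thallium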
# WT yeast gro inh: growth inhibition of WT yeast, mitochondrial fusion screen | mitochondrial fusion phenotypic screen, WT strain | inhibition, % at 10 µM | 2.1% of 190,000 active | AID 1362; in the data active = inhibition above about 58%; tested in S. cerevisiae
# L major viab: inhibitors of Leishmania major promastigote growth; Leishmania major promastigotes, resazurin fluorescence viability; inhibition, % at 10 µM; 9% of 200,000 active; AID 1063; in the data active = inhibition above about 50%;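 also: promastigotes grown with compound for 44 hours at 28 °C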
# ROMK primary: human ROMK K+ channel modulation, primary screen; P48048; Tet-inducible ROMK, thallium flux fluorescence; actives lie on both sides; B-score at 10 µM; 2% of 130,000 active;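 active = signal ratio slope over the read window, or its plate-corrected B-score, at least 3 SD from the plate mean, either direction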;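 also: B-score of the F/F0 ratio slope over 7 to 12 s after thallium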
# Target sequence (P48048 whole entry, looked up): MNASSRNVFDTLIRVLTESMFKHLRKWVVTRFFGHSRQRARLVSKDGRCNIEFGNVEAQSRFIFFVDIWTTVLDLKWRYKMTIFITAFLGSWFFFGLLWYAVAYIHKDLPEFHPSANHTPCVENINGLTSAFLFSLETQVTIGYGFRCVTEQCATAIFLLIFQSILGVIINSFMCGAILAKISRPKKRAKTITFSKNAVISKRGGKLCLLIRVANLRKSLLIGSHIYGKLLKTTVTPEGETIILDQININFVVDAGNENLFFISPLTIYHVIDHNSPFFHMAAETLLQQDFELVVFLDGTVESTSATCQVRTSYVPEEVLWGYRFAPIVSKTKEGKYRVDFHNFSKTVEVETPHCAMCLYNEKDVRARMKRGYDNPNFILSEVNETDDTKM
# Diaphorase act: activates diaphorase or chemically reduces, flagging diaphorase assay artifacts; Diaphorase/resazurin coupled assay, resorufin fluorescence, 16 min; stronger effect = higher value; 1 = vehicle wells, 0 = NADH-free wells; activation factor at 20 µM; 0.005% of 190,000 active; AID 1229;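 active = diaphorase activity raised at least twofold by the compound at 20 µM; inactive = activation factor below 2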
#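 Material: purified diaphorase enzyme from Clostridium kluyveri; Also added: 0.114 mM NADH and 0.1 mM resazurin, final amounts; Doses: single compound dose of 20 µM, 1% DMSO final; Times: 16 min enzyme reaction, ambient temperature; Detection: resorufin fluorescence, excitation 544 nm, emission 590 nm; Measure: increased resorufin signal from activators or reducing compounds.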
# Diaphorase inh: inhibits diaphorase or chemically oxidizes, flagging diaphorase assay artifacts; diaphorase resazurin-to-resorufin fluorescence, NADH, 16 min; bacterial (C. kluyveri) enzyme, not human; inhibition, % at 20 µM; 0.69% of 190,000 active; AID 1217;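 active = primary screen inhibition at 20 µM above a set limit, cut at about 50% in these data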
#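 material = Clostridium kluyveri diaphorase enzyme | amount = 0.14 U/mL diaphorase, enzyme working solution | schedule = incubation 16 min, room temperature | detection = fluorescence of resorufin formed from resazurin, Ex 544/Em 590 nm | benchmarks = positive control minus NADH, DMSO neutral control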
# KCC2 secondary: KCC2 (human) modulation, secondary assay; normalised thallium flux (F/F0 slope) at 10 µM; HEK293-KCC2, thallium flux, FluoZin2 fluorescence; stronger effect = higher value; 15% of 3,700 active; AID 1713; shares compounds with Cl transport mod;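 active = thallium flux slope above the same plate's solvent-only control mean plus 3 SD; inconclusive = the two replicate wells disagree; inactive = no significant difference from solvent-only control wells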
# KCC2 bumet counter: thallium flux despite bumetanide block in KCC2 cells, secondary assay 3 | 49% of 3,700 active | shares compounds with Cl transport mod | HEK293-KCC2 + bumetanide/ouabain, thallium flux FluoZin2; stronger effect = higher value | normalized thallium flux at 10 µM;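 active = thallium entry rate above the same plate's blocked-transporter control wells by more than 3 SD; inconclusive = the two repeat wells disagree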;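 also: raw slope of fluorescence over initial fluorescence between 10 and 20 s after thallium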
# KCC2 secondary2: confirmation of human KCC2 transport modulators | shares compounds with Cl transport mod | HEK293-KCC2, thallium flux FluoZin2 fluorescence; actives lie on both sides; F/F0 rise rate, 10–20 s post-thallium | normalized thallium flux at 10 µM | 23% of 3,700 active | AID 1715;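 active = thallium flux slope more than 3 SD above or below the plate's solvent-only control mean, mostly below; inconclusive = the two repeat wells disagreed; inactive = no significant shift from solvent-only controls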
# HEK counter1: parental HEK flux effect, counter-screen; shares compounds with Cl transport mod; HEK293 parental cells, thallium flux FluoZin2, ouabain; baseline-ratio fluorescence slope, 10–20 s after thallium; thallium flux rate (normalised fluorescence) at 10 µM; 46% of 3,700 active;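 active = thallium flux rate significantly above the same plate's solvent-only control wells, beyond their mean plus 3 SD; inconclusive = the two replicate wells gave conflicting results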
# KCC2 ouabain: modulates human KCC2 on retest with ouabain; shares compounds with Cl transport mod; HEK293-KCC2, thallium flux FluoZin2 fluorescence; bidirectional: low = inhibitor, high = activator; raw Tl+ flux slope (below DMSO = inhibition, above = activation) at 10 µM; 48% of 3,700 active;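 active = thallium flux slope beyond 3 SD from same-plate DMSO control mean in most replicates, usually higher, sometimes lower; inconclusive = repeat tests gave conflicting results; inactive = no significant difference from controls in most replicates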;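 also: slope of initial-normalized fluorescence between seconds 10 and 20 after thallium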
# HEK counter2: acts in parental HEK cells, second KCC2 counter-screen. thallium flux slope at 10 µM. shares compounds with Cl transport mod. 33% of 3,700 active. AID 1718. HEK293 parental, thallium flux FluoZin-2 fluorescence slope;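 active = thallium flux slope above the same plate's solvent-control mean plus 3 SD in both duplicate wells; inconclusive = duplicate wells that disagreed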;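 also: run without ouabain in cells lacking the KCC2 cotransporter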
# Hits are given with their value; n = inactive; u = inconclusive; x = no result shown.
SMILES,Cl transport mod,WT yeast gro inh,L major viab,ROMK primary,Diaphorase act,Diaphorase inh,KCC2 secondary,KCC2 bumet counter,KCC2 secondary2,HEK counter1,KCC2 ouabain,HEK counter2
COc1ccccc1NC(=O)C(=O)/C=C(\O)c1ccccc1,73,x,x,x,x,x,u,0.088,0.062,0.052,0.064,0.041
CC(=O)Nc1cccc2c1C(=O)N(c1ccc(OC(C)=O)cc1)C2=O,x,n,n,n,n,n,x,x,x,x,x,x
CCCC(C)NCC(=O)Nc1ccccc1-c1ccccc1 (stereo not given),n,n,n,n,n,n,x,x,x,x,x,x
Cc1ccc(C)c(SCC(=O)Nc2nnc(-c3ccccc3)o2)c1,16,73,n,n,n,n,0.019,0.057,n,0.038,0.046,0.014
O=C(NCC1OCCc2ccccc21)c1cc(COc2c(F)cccc2F)on1 (stereo not given),-5.95,n,n,n,n,n,n,n,u,u,0.0128,n
CCS(=O)(=O)NCC(c1cccnc1)N1CCN(c2ccccc2OC)CC1 (stereo not given),n,n,n,x,n,n,x,x,x,x,x,x
CC(C)CCNC(=O)COC(=O)/C=C/c1ccc2ccccc2n1,-3.9,n,n,n,n,n,n,n,0.024,n,0.014,n
O=c1[nH]c2ccccc2n1CCC1CCCCC1,x,n,n,n,n,n,x,x,x,x,x,x
Cc1ccccc1C(=O)NC1CCN(Cc2nnnn2CCc2ccccc2)CC1,x,n,n,x,n,n,x,x,x,x,x,x
CCOC(=O)c1[nH]c2ccc(Br)cc2c1NC(=O)CCN1CCCC(C)(C)C1,n,n,n,n,n,n,x,x,x,x,x,x
O=C(NCCOc1ccccc1)C(=O)c1c[nH]c2ccccc12,n,x,x,n,x,x,x,x,x,x,x,x
Clc1ccc(/C=C/c2ncc3ccccn23)cc1,n,n,n,n,x,x,x,x,x,x,x,x
NS(=O)(=O)c1ccc(NC(=O)COC(=O)CCC2CCCCC2)cc1,n,n,n,x,n,n,x,x,x,x,x,x
COc1ccc(OC)c(C(c2nnnn2CCc2ccccc2)N2CCN(c3ccccc3)CC2)c1 (stereo not given),n,n,n,x,n,n,x,x,x,x,x,x
COc1ccc(/C(CC2OC(=O)c3ccccc32)=N\NC(N)=O)cc1 (stereo not given),n,n,n,n,n,n,x,x,x,x,x,x
CSc1ccccc1-c1n[nH]c(=S)o1,n,n,n,n,n,n,x,x,x,x,x,x
Cc1csc(NC(=O)CSc2ccc(-c3ccccn3)nn2)n1,-4.9,n,n,n,n,n,n,n,0.023,u,0.012,n
Cc1ccc(-n2nnnc2SCC(=O)NC2CCCc3ccccc32)cc1 (stereo not given),-4.6,n,n,n,n,n,n,0.0033,0.026,u,0.014,n
CCSc1nnc(NC(=O)COc2ccccc2)s1,n,n,n,n,n,n,x,x,x,x,x,x
CC1CCCCN1C(=O)CSc1nnc(Cc2ccccc2)n1C (stereo not given),3.2,n,n,n,n,n,n,n,n,n,n,n
O=C(NC(=S)Nc1ccc(N2CCN(C(=O)c3ccccc3)CC2)cc1)c1cccs1,3.4,n,92,n,n,n,n,0.0097,n,0.01,n,n
COc1ccccc1N(Cc1ccccc1)S(=O)(=O)c1cccc(C(=O)O)c1,n,n,n,n,n,n,x,x,x,x,x,x
O=C(NC(=S)Nc1nc(-c2ccc(Br)cc2)cs1)c1ccco1,5.5,n,n,n,n,n,n,0.0078,n,0.011,n,0.011
Clc1ccc(Cn2ncc3c(N4CCCC4)ncnc32)cc1,x,n,n,n,n,n,x,x,x,x,x,x
O=[N+]([O-])c1ccc(O)c(/C=N/n2cnc3ccccc32)c1,-4.52,n,n,x,n,n,n,n,0.0215,0.00606,0.0132,u
SMILES,Cl transport mod,WT yeast gro inh,L major viab,ROMK primary,Diaphorase act,Diaphorase inh,KCC2 secondary,KCC2 bumet counter,KCC2 secondary2,HEK counter1,KCC2 ouabain,HEK counter2
CCOC(=O)C1CCCN(C(=O)CCCn2nc(C)n3c(cc4sccc43)c2=O)C1 (stereo not given),-4.24,n,n,x,n,n,n,0.00876,n,n,n,n
COc1cc(N)cc(NC(=O)c2ccncc2)c1,x,n,n,x,n,n,x,x,x,x,x,x
CC1(C)C2CCC(C2)C1(C)NC(=O)CNC1CCCCC1 (stereo not given),n,n,n,n,n,n,x,x,x,x,x,x
O=C(Cc1ccccc1)NC(=S)Nc1cc(C(F)(F)F)ccc1Cl,n,n,n,x,n,n,x,x,x,x,x,x
CSc1nc(N(C)CCO)c2sc3nc(-c4ccco4)c4c(c3c2n1)CCC4,n,n,n,x,n,n,x,x,x,x,x,x
Oc1ccc[n+](CCCCC[n+]2cccc(O)c2)c1,n,x,x,x,x,x,x,x,x,x,x,x
O=C(NCC(c1cccnc1)N1CCOCC1)Nc1ccccc1 (stereo not given),x,n,n,n,n,n,x,x,x,x,x,x
O=C(N/N=C\c1ccc([N+](=O)[O-])o1)c1cncc(Br)c1,n,x,x,n,x,x,x,x,x,x,x,x
O=C(CSc1nnc(-c2ccccc2)o1)N1CCc2ccccc2C1,-3.4,n,n,n,n,n,n,n,0.025,u,0.013,n
O=C(NC(=S)Nc1ccc(CN2CCOCC2)cc1)c1cc2ccccc2o1,12.4,n,n,n,n,n,n,0.0162,n,0.0198,0.0294,0.015
CCN(CC)c1ccc(NC(=S)NC(=O)c2ccco2)cc1,69,n,n,n,x,x,0.043,0.17,u,u,0.12,u
O=C(Cc1ccccc1Cl)Nc1cccnc1,n,n,n,n,n,n,x,x,x,x,x,x
COc1ccc(-c2nc3ccccc3nc2-c2ccccc2)cc1,n,n,n,n,n,n,x,x,x,x,x,x
